Bioassay records: PubChem BioAssay, Sanford-Burnham Center for Chemical Genomics
FLuc inhib CS = firefly luciferase enzyme inhibitors, primary screen, artefact control for luciferase-based inhibitor screens, biochemical, luminescence, ATPLite; inhibition, % at 10 µM; 200,000 compounds, 1.5% hits; Luciferin 4-monooxygenase (Photinus pyralis), P08659; AID 1006, 2008; 10 min;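 active = inhibition above about 50% when tested at 10 µM, limit read from the data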
Target sequence (P08659 whole entry, looked up): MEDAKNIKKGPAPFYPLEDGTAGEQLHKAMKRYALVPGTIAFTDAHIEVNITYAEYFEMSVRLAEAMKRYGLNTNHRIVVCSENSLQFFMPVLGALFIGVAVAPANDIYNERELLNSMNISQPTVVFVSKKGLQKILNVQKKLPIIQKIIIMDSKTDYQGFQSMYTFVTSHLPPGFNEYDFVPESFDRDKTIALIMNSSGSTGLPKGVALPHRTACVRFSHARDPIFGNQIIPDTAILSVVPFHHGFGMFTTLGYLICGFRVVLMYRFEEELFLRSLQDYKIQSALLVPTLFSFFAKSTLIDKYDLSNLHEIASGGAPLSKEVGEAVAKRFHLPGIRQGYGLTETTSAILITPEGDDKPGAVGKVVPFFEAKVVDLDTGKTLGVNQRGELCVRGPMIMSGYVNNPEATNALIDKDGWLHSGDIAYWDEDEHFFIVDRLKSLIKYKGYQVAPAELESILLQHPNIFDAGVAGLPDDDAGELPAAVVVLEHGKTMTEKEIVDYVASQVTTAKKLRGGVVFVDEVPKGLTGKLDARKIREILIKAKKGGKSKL
PPC-1+TRAIL kill = compounds killing PPC-1 cancer cells with TRAIL present, primary screen, TRAIL potentiator project, ATPLite luminescence, uHTS; AID 1443, 2008; cell killing (% activity), % at 4 µM or 5 µM; PPC-1 cells + TRAIL, ATPLite viability luminescence; 220,000 compounds, 0.41% hits;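 active = cell killing above 50% in the first pass at 4 µM, then a duplicate retest at 5 µM averaging 50% or more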
TRAIL sens C8 = viability loss with TRAIL in NB7+C8 cells, primary screen, TRAIL sensitizer project, cell-based, ATPlite luminescence | AID 624354, 2012 | inhibition (viability loss, TRAIL sensitization), % at 10 µM | 360,000 compounds, 1% hits;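 active = compounds causing at least 50% loss of cell viability in the single-dose screen, relative to plate controls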
FLuc stim CS = FLuc activators, initial screening, artefact control for FLuc-dependent activation tests, biochemical, ATPlite luminescence; activation factor at 10 µM; AID 1027, 2008; ATPlite luciferase biochemical, 10 min; 0 = ATP-free wells, 1 = DMSO control; Luciferin 4-monooxygenase (Photinus pyralis), P08659; 200,000 tested, under 10 active;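 active = luciferase activation factor, scaled between plate controls, of at least 2 with compound at 10 µM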
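System: cell-free luciferase reagent; medium: PBS as buffer for the ATP substrate; doses: test compounds dosed from 2 mM stocks in 100% DMSO; incubation: 10 min, room temperature; measured by: luminescence from luciferase reaction; read-out: luciferase activation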
Numbers stand for hits; - = inactive; . = no result shown. A selection: hits, their analogues and other compounds. The true share with any hit is near 1.5%.

SMILES	FLuc inhib CS	PPC-1+TRAIL kill	TRAIL sens C8	FLuc stim CS
O=C(O)c1ccccc1Nc1cc(Cl)c2nonc2c1[N+](=O)[O-]	.	.	-	.
Cc1cc(N)n(-c2cc(C)c3ccccc3n2)n1	84	-	60	-
O=C(NCCc1ccccc1F)c1ccc2c(c1)OCCO2	.	.	91.5	.
O=C1NC(=O)C2C1C(c1cccs1)NN2Cc1ccccc1 (centres undefined)	-	-	-	-
Clc1ccc2oc(-c3ccccn3)nc2c1	69.2	-	-	-
COc1cccc(/C=C/C(=O)Nc2cccc(C(C)=O)c2)c1OC	68	-	-	-
O=C(N/N=C1\CCc2ccccc21)c1ccc(O)cc1	66	-	-	-
Cc1ccc(-c2nc(N/N=C/c3cccc([N+](=O)[O-])c3)c3ccccc3n2)cc1	82	.	64	-
Cc1cccc(C)c1Nc1nnc(SCc2cc([N+](=O)[O-])cc3c2OCOC3)s1	-	-	-	-
CC(=O)Oc1ccc(-c2nc(-c3cccnc3)no2)cc1	60	-	-	-
COC(=O)CNC(=O)c1cccc(-c2ccc(OC)cc2)c1	-	-	-	-
CN(CC(=O)NCc1ccc2c(c1)OCO2)S(=O)(=O)c1ccc(Cl)cc1	.	.	-	.
Cc1cc(C)cc(N2C(N)=NC(N)=NC2c2ccccc2F)c1 (centres undefined)	.	.	70	.
Cn1c(NC(=O)c2ccc(S(=O)(=O)N3CCOCC3)cc2)cc(=O)n(C)c1=O	-	-	-	-
O=C1/C(=N\S(=O)(=O)c2cccs2)C([n+]2ccc(CCCc3ccccc3)cc2)=C([O-])c2ccccc21	.	-	-	.
COC(=O)c1[nH]c2cccc(OC)c2c1NC(=O)CCN1CCN(c2ccccc2OC)CC1	-	-	-	-
CN(c1ccccc1)c1ccc(/C=N/N2CCOCC2)cc1	70	-	-	-
Cc1cc(/C=C2/SC(=O)N(CC(=O)N3CCOCC3)C2=O)c(C)n1-c1ccccc1F	87	53	-	-
CCCOc1cccn2c(N(C)C(=O)c3ccccc3F)c(CC)nc12	.	.	-	.
CC(=O)O[C@@H]1C[C@H](c2ccccc2)OC(=O)CCCCC1=O	.	.	-	.
CC(C)(C)C1CCN2CCC[C@](c3ccccc3)(C1)C2OCCCO (some centres undefined)	.	.	-	.
Cc1cc(-c2ccccc2)n2ncc(-c3ccccc3)c2n1	85.2	54.8	61.8	-
O=C(N/N=C/c1sc2ccccc2c1O)c1ccccc1	56.9	-	53.2	-
Cc1cc(NC(=O)CSc2nccn2-c2cccc(Cl)c2)no1	.	.	-	.
Nc1ccc2oc(-c3ccccn3)nc2c1	57.5	-	-	-
SMILES	FLuc inhib CS	PPC-1+TRAIL kill	TRAIL sens C8	FLuc stim CS
CCn1ncc(CN2CCN(Cc3ccc(OC)c(C)c3C)C(CCO)C2)c1C (centres undefined)	-	-	-	-
COc1cccc(NC(=O)CN2CCCCCC2)c1	.	.	-	.
Cn1ccc(-c2ccccc2)n1	-	-	-	-
Cc1ccc(S(=O)(=O)/N=C2\C(=O)c3ccccc3C([O-])=C2n2cc[n+](CCC(C)C)c2)cc1	-	-	-	-
CCOC(=O)N1CCC(N2Cc3cccc(C(=O)Nc4cc(F)ccc4F)c3C2=O)CC1	-	56	-	-
Cc1cccc(/C(N)=N/OC(=O)c2ccc3c(c2)OCO3)c1	97	-	-	-
CC1=Nc2ccccc2/C1=C/c1sc(=N)n(-c2nccs2)c1O	-	-	-	-
CCc1ccc(N2C(=O)Cc3c2nc(N)c(C#N)c3N)cc1	-	-	-	-
CCCCC1CCC(C(=O)N(CCC(C)C)c2c(N)n(CCCC)c(=O)[nH]c2=O)CC1 (centres undefined)	.	.	51.8	.
COc1ccccc1C#Cc1cnc2c(c1)C(=O)N([C@H](C)CO)C[C@@H](C)[C@@H](CN(C)C(=O)c1ccc3c(c1)OCO3)O2	.	.	-	.
c1ccc(-n2ncc3c(NCc4cccs4)ncnc32)cc1	-	-	-	-
COc1ccc(/C=N/c2nc3ccccc3n2C)cc1OC	69.7	-	-	-
O=C(c1cc(-c2ccccc2)nc2ccccc12)N1CCN(c2ccccn2)CC1	-	-	-	-
CCOc1ccccc1N1CC(C(=O)N2CCc3ccccc3C2)CC1=O (centres undefined)	-	-	.	-
CCn1c(COc2ccccc2C(N)=O)nc2ccccc21	-	-	-	-
Nc1ccc(Nc2nc(-c3ccncc3)cs2)cc1	59	-	-	-
CC(=O)c1ccc(NC(=S)N2CCCCCC2)cc1	-	-	-	-
O=C(c1ccoc1)N1CCC2(CC1)Oc1ccc(Cl)cc1C(=O)C21CC(c2ccccc2)=NO1 (centres undefined)	.	-	-	.
CCC(C)c1ccc2oc(-c3ccc(NC(=O)Cn4cnc5c(=O)n(C)c(=O)n(C)c54)cc3)nc2c1 (centres undefined)	-	-	80	-
CS(=O)(=O)c1nc(-c2ccccc2)cc(C(F)(F)F)n1	-	-	59	-
Cc1ccc(-c2nc(-c3cccnc3)no2)c(C)c1	65	-	-	-
Cc1cccc(NC(=S)NNC(=O)c2ccc3c(c2)OCO3)c1	79.1	-	50.4	-
Cc1cc(C(=O)CN2C(=O)c3ccccc3S2(=O)=O)c(C)n1C(C)C	.	.	-	.
